Results: ChEMBL document CHEMBL2086239, “Synthesis and biological evaluation of combretastatin-amidobenzothiazole conjugates as potential anticancer agents” (Eur J Med Chem, 2012)
The source made the active and inactive calls. The rule behind the calls is not given here.

Experiments:
Format in all cases: functional
COLO 205 = experiment: Growth inhibition of human COLO205 cells after 48 hrs by SRB assay; conditions: COLO 205, 48 h
Outline: (§1)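 NCI 60-cell-line screen: after preliminary screening, tested at five dose concentrations on 59 human tumour lines covering leukemia, lung, colon, CNS, melanoma, ovarian, renal, prostate and breast.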

SNB-19 = experiment: Growth inhibition of human SNB19 cells after 48 hrs by SRB assay; conditions: SNB-19, 48 h
Outline: (§2)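 NCI 60-cell-line panel, five-dose testing after preliminary screen; sulforhodamine B protein assay in DMEM with 10% FBS, 37 °C, 5% CO2, 100% humidity. Cells seeded and incubated 24 h before compound addition, then exposed 48 h. Absorbance read at 560 nm; growth percentage relative to control wells; GI50 taken as concentration giving 50% growth inhibition.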

MDA-MB-231 = experiment: Growth inhibition of human MDA-MB-231 cells after 48 hrs by SRB assay; conditions: MDA-MB-231, 48 h; outline: as §1
NCI-H522 = experiment: Growth inhibition of human NCI-H522 cells after 48 hrs by SRB assay; conditions: NCI-H522, 48 h; outline: as §1
MCF7 [1] = experiment: Cytotoxicity against human MCF7 cells after 48 hrs assessed as inhibition of cell growth at 10 uM after 48 hrs by SRB assay relative to control; conditions: MCF7, 48 h, read-out: GI
Outline: (§3)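 SRB protein assay in DMEM with 10% FBS at 37 °C, 5% CO2, 100% relative humidity. Cells seeded in 96-well plates, incubated 24 h, then exposed to drug at 10 µM for 48 h and processed per standard protocol. Absorbance read at 560 nm; growth percentage calculated for test wells relative to control wells.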

UO-31 = experiment: Growth inhibition of human UO31 cells after 48 hrs by SRB assay; conditions: UO-31, 48 h; outline: as §2
OVCAR-4 = experiment: Growth inhibition of human OVCAR4 cells after 48 hrs by SRB assay; conditions: OVCAR-4, 48 h; outline: as §1
HCC 2998 = experiment: Growth inhibition of human HCC2998 cells after 48 hrs by SRB assay; conditions: HCC 2998, 48 h; outline: as §1
LOX IMVI = experiment: Growth inhibition of human LOXIMVI cells after 48 hrs by SRB assay; outline: as §1
SNB-75 = experiment: Growth inhibition of human SNB75 cells after 48 hrs by SRB assay; conditions: SNB-75, 48 h; outline: as §2
SN12C = experiment: Growth inhibition of human SN12C cells after 48 hrs by SRB assay; outline: as §2
MCF7 [2] = experiment: Cell cycle arrest in human MCF7 cells assessed as accumulation at G2/M phase at 4 uM after 24 hrs by FACS analysis (reference value: 34.88%)
TK-10 = experiment: Growth inhibition of human TK10 cells after 48 hrs by SRB assay; conditions: TK-10, 48 h; outline: as §2
EKVX = experiment: Growth inhibition of human EKVX cells after 48 hrs by SRB assay; outline: as §1
HOP-62 = experiment: Growth inhibition of human HOP62 cells after 48 hrs by SRB assay; conditions: HOP-62, 48 h; outline: as §1
IGROV-1 = experiment: Growth inhibition of human IGROV1 cells after 48 hrs by SRB assay; conditions: IGROV-1, 48 h; outline: as §1
HCT-116 = experiment: Growth inhibition of human HCT116 cells after 48 hrs by SRB assay; conditions: HCT-116, 48 h; outline: as §1
M14 = experiment: Growth inhibition of human M14 cells after 48 hrs by SRB assay; conditions: M14, 48 h; outline: as §1
UACC-257 = experiment: Growth inhibition of human UACC257 cells after 48 hrs by SRB assay; outline: as §2
A498 = experiment: Growth inhibition of human A498 cells after 48 hrs by SRB assay; conditions: A498, 48 h; outline: as §1
MCF7 [3] = experiment: Cell cycle arrest in human MCF7 cells assessed as accumulation at G1 phase at 4 uM after 24 hrs by FACS analysis (reference value: 58.33%)
NCI-H460 = experiment: Growth inhibition of human NCI-H460 cells after 48 hrs by SRB assay; conditions: NCI-H460, 48 h; outline: as §1
MOLT-4 = experiment: Growth inhibition of human MOLT4 cells after 48 hrs by SRB assay; conditions: MOLT-4, 48 h; outline: as §1
A549 = experiment: Cytotoxicity against human A549 cells assessed as inhibition of cell growth at 10 uM after 48 hrs by SRB assay relative to control; conditions: A549, 48 h, read-out: GI; outline: as §3
DU-145 = experiment: Growth inhibition of human DU145 cells after 48 hrs by SRB assay; conditions: DU-145, 48 h; outline: as §1
T47D = experiment: Growth inhibition of human T47D cells after 48 hrs by SRB assay; outline: as §2
NCI-H226 = experiment: Growth inhibition of human NCI-H226 cells after 48 hrs by SRB assay; conditions: NCI-H226, 48 h; outline: as §1
Hs-578T = experiment: Growth inhibition of human Hs578T cells after 48 hrs by SRB assay; outline: as §1
OVCAR-8 = experiment: Growth inhibition of human OVCAR8 cells after 48 hrs by SRB assay; conditions: OVCAR-8, 48 h; outline: as §1
PC-3 = experiment: Cytotoxicity against human PC3 cells after 48 hrs assessed as inhibition of cell growth at 10 uM after 48 hrs by SRB assay relative to control; conditions: PC-3, 48 h, read-out: GI; outline: as §3
HT-29 = experiment: Growth inhibition of human HT-29 cells after 48 hrs by SRB assay; outline: as §1
NCI-H23 = experiment: Growth inhibition of human NCI-H23 cells after 48 hrs by SRB assay; conditions: NCI-H23, 48 h; outline: as §1
CCRF-CEM = experiment: Growth inhibition of human CCRF-CEM cells after 48 hrs by SRB assay; outline: as §1
MDA-MB-468 = experiment: Growth inhibition of human MDA-MB-468 cells after 48 hrs by SRB assay; conditions: MDA-MB-468, 48 h; outline: as §1
ACHN = experiment: Growth inhibition of human ACHN cells after 48 hrs by SRB assay; outline: as §1
CAKI-1 = experiment: Growth inhibition of human Caki1 cells after 48 hrs by SRB assay; conditions: CAKI-1, 48 h; outline: as §1
SF-295 = experiment: Growth inhibition of human SF295 cells after 48 hrs by SRB assay; conditions: SF-295, 48 h; outline: as §2
UACC-62 = experiment: Growth inhibition of human UACC62 cells after 48 hrs by SRB assay; conditions: UACC-62, 48 h; outline: as §2
RPMI-8226 = experiment: Growth inhibition of human RPMI8226 cells after 48 hrs by SRB assay; conditions: RPMI-8226, 48 h; outline: as §1
K562 = experiment: Growth inhibition of human K562 cells after 48 hrs by SRB assay; conditions: K562, 48 h; outline: as §1
HEp-2 = experiment: Cytotoxicity against human Hep2 cells after 48 hrs assessed as inhibition of cell growth at 10 uM after 48 hrs by SRB assay relative to control; conditions: HEp-2, 48 h, read-out: GI; outline: as §3
HOP-92 = experiment: Growth inhibition of human HOP92 cells after 48 hrs by SRB assay; conditions: HOP-92, 48 h; outline: as §1
U-251 = experiment: Growth inhibition of human U251cells after 48 hrs by SRB assay; conditions: U-251, 48 h; outline: as §2

COc1ccc(/C=C\c2cc(OC)c(OC)c(OC)c2)cc1OCC(=O)Nc1nc2ccc(OC(F)(F)F)cc2s1
GI50 (COLO 205): 43.3 µM
GI50 (SNB-19): 7.08 µM
GI50 (MDA-MB-231): 5.16 µM
GI50 (NCI-H522): 3.16 µM
inhibition of growth at 10 µM (MCF7 [1]): 59%
GI50 (UO-31): 4.37 µM
GI50 (OVCAR-4): 5.34 µM
GI50 (HCC 2998): 17.1 µM
GI50 (LOX IMVI): 4.77 µM
GI50 (SNB-75): 1.56 µM
GI50 (SN12C): 6.42 µM
Activity (MCF7 [2]): 33.45%
GI50 (TK-10): 18.6 µM
GI50 (EKVX): 7.89 µM
GI50 (HOP-62): 7.09 µM
GI50 (IGROV-1): 5.64 µM
GI50 (HCT-116): 3.92 µM
GI50 (M14): 4.36 µM
GI50 (UACC-257): inactive
GI50 (A498): 3.61 µM
Activity (MCF7 [3]): 59.04%
GI50 (NCI-H460): 4.11 µM
GI50 (MOLT-4): 4.21 µM
inhibition of growth at 10 µM (A549): 40%
GI50 (DU-145): 4.11 µM
GI50 (T47D): 3.95 µM
GI50 (NCI-H226): 4.3 µM
GI50 (Hs-578T): 4.33 µM
GI50 (OVCAR-8): 5 µM
inhibition of growth at 10 µM (PC-3): 34%
GI50 (HT-29): inactive
GI50 (NCI-H23): 4.39 µM
GI50 (CCRF-CEM): 4.12 µM
GI50 (MDA-MB-468): 2.3 µM
GI50 (ACHN): 8.31 µM
GI50 (CAKI-1): 4.6 µM
GI50 (SF-295): 3.7 µM
GI50 (UACC-62): 5.11 µM
GI50 (RPMI-8226): 5.83 µM
GI50 (K562): 3.43 µM
inhibition of growth at 10 µM (HEp-2): 78%
GI50 (HOP-92): 2.74 µM
GI50 (U-251): 3.37 µM
